Source: PubChem BioAssay AID623956 (The Scripps Research Institute Molecular Screening Center, 2012)
The source made the active and inactive calls.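 Rule for the calls: active = at least 4-fold drop in recombinant frequency versus the solvent-only control; inactive = the rest.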

system: E. coli recBCD-deleted + H. pylori AddAB/RecA, Hfr recombinant frequency; test: recombination inhibition in AddAB/RecA E. coli, late-stage follow-up, counter-screen for AddAB inhibitor project, colony formation, p(addAB), p(recA), 20 µM (AID 623956); details: at 20 µM; hits give high values
Summary of the method: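 Times: compound exposure 1.5 h total, including 30 min mating / Test system: recBCD-deleted E. coli recipient carrying H. pylori addAB and recA plasmids / Buffer or medium: LB broth for recipient pre-growth / Compound: single 20 µM compound dose, DMSO vehicle / Repeats: duplicate experiments / Measured by: differential plating for His+ StrR recombinant colonies, non-selective plating for viability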

Row | Structure (SMILES) | fold reduction
1 | NC(=O)c1ccsc1NC(=O)COC(=O)c1ccc([N+](=O)[O-])o1 | 1.1 (inactive)
2 | O=C(Nc1cccc(NC(=O)c2ccccc2Cl)c1)c1ccc([N+](=O)[O-])o1 | 0.8 (inactive)
3 | CCn1cc(C(=O)O)c(=O)c2cnc(N3CCN(C(=S)Nc4ccccc4C(F)(F)F)CC3)nc21 | 5
4 | O=C(Nc1ccc(N2CCOCC2)cc1)c1ccc([N+](=O)[O-])o1 | 0.8 (inactive)
5 | C=CCn1c(Sc2ncc([N+](=O)[O-])s2)n[nH]c1=O | 1.1 (inactive)
6 | O=C(NCc1cccnc1)c1ccc([N+](=O)[O-])o1 | 0.8 (inactive)
7 | Cc1ccc2nc(/C(C#N)=C\c3ccc([N+](=O)[O-])o3)[nH]c2c1 | 1 (inactive)
8 | O=C(Nc1ncccn1)c1ccc([N+](=O)[O-])o1 | 0.9 (inactive)
9 | Cc1cccnc1NC(=O)c1ccc([N+](=O)[O-])o1 | 0.8 (inactive)
10 | O=C(OCC(=O)c1cccs1)c1ccc([N+](=O)[O-])o1 | 0.9 (inactive)
11 | CC(=O)Nc1ccc2nc(NC(=O)c3ccc([N+](=O)[O-])o3)sc2c1 | 1.1 (inactive)
